In brackets after ≈: the same amount, converted by molar mass. Activity calls are given as the source filed them. No cut-off for these calls is given here.
Columns and labels:
Type in all cases: functional
Staphylococcus aureus = experiment: Antibacterial activity against Staphylococcus aureus A4.018 by broth microdilution method
Enterococcus faecium = experiment: Antibacterial activity against Enterococcus faecium 7130724 by broth microdilution method
[1] = Antibacterial activity against Clostridium difficile ATCC 43255 by broth microdilution method; conditions: Clostridioides difficile
Outline: (§1)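 Broth microdilution MICs were run per CLSI M07-A8 (2009). The strain panel included C. difficile ATCC 43255, E. faecalis ATCC 29212 and S. pyogenes ATCC BAA-595.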

Streptococcus pyogenes = experiment: Antibacterial activity against Streptococcus pyogenes ATCC BAA-595 by broth microdilution method; outline: as §1
Escherichia coli = experiment: Inhibition of protein synthesis in Escherichia coli S30 extract at 2 uM after 75 mins by luciferase based luminescence assay relative to GE2270A
Enterococcus faecalis = experiment: Antibacterial activity against Enterococcus faecalis ATCC 29212 by broth microdilution method; outline: as §1
[2] = tested on: Clostridium difficile ATCC 43255; experiment: Antibacterial activity against Clostridium difficile ATCC 43255 infected in golden syrian hamster assessed as decrease in toxin level in cecum after 21 days by ELISA; conditions: Caecum
Outline: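 In the clindamycin-pretreated, C. difficile-infected hamster model, oral compound was given once daily on days 1–5. Surviving animals were euthanized at study end (day 21). Cecal homogenates were assayed for C. difficile toxins A and B by Tox A/B II ELISA per kit directions.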

[3] = Antibacterial activity against Clostridium difficile ATCC 43255 infected in golden syrian hamster assessed as survival rate at 20 mg/kg, po qd administered days 1 to 5 measured on days 6 to 21; conditions: Clostridioides difficile
Outline: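 Golden Syrian hamsters got clindamycin 10 mg/kg sc on day −1. On day 0 they were gavaged with ~7.5 × 10^6 CFU C. difficile ATCC 43255 (0.75 mL). From 24 h post-infection they were dosed orally once daily for up to 5 days (8/dose), in a NaOH/PEG-400/2.5% Cremophor EL solution diluted in pH 7.4 PBS. Vehicle controls were included, and animals were observed twice daily through day 21.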

| SMILES | MIC (Staphylococcus aureus) [µg/mL] | MIC (Enterococcus faecium) [µg/mL] | MIC [1] [µg/mL] | MIC (Streptococcus pyogenes) [µg/mL] | inhibition at 2 µM (Escherichia coli) [%] | MIC (Enterococcus faecalis) [µg/mL] | Activity [2] | survival at 20 mg/kg [3] [%] |
| --- | --- | --- | --- | --- | --- | --- | --- | --- |
| CNC(=O)C[C@@H]1NC(=O)c2csc(n2)-c2ccc(-c3nc(N(CCOCC(=O)O)C(=O)O[C@H]4CC[C@H](C(=O)O)CC4)cs3)nc2-c2csc(n2)-c2csc(n2)[C@H]([C@@H](O)c2ccccc2)NC(=O)CNC(=O)c2nc(sc2COC)[C@H](C(C)C)NC(=O)c2nc1sc2C | 4 (≈ 2.92 µM) | 2 (≈ 1.46 µM) | 0.125 (≈ 0.0913 µM) | 4 (≈ 2.92 µM) | 67 | 2 (≈ 1.46 µM) |  |  |
| CNC(=O)C[C@@H]1NC(=O)c2csc(n2)-c2ccc(-c3nc(N(CCCC(=O)O)C(=O)CCCC(=O)O)cs3)nc2-c2csc(n2)-c2csc(n2)[C@H]([C@@H](O)c2ccccc2)NC(=O)CNC(=O)c2nc(sc2COC)[C@H](C(C)C)NC(=O)c2nc1sc2C | > 32 | > 32 | > 4 | > 32 | 30 | > 32 |  |  |
| CNC(=O)C[C@@H]1NC(=O)c2csc(n2)-c2ccc(-c3nc(N(CCCCC(=O)O)C(=O)[C@H]4CC[C@@H](C(=O)O)O4)cs3)nc2-c2csc(n2)-c2csc(n2)[C@H]([C@@H](O)c2ccccc2)NC(=O)CNC(=O)c2nc(sc2COC)[C@H](C(C)C)NC(=O)c2nc1sc2C | > 32 | > 32 | > 4 | > 32 | 30 | > 32 |  |  |
| CNC(=O)C[C@@H]1NC(=O)c2csc(n2)-c2ccc(-c3nc(N(C/C=C/C(=O)O)C(=O)O[C@H]4CC[C@H](C(=O)O)CC4)cs3)nc2-c2csc(n2)-c2csc(n2)[C@H]([C@@H](O)c2ccccc2)NC(=O)CNC(=O)c2nc(sc2COC)[C@H](C(C)C)NC(=O)c2nc1sc2C | 0.5 (≈ 0.37 µM) | 0.5 (≈ 0.37 µM) | 0.03 (≈ 0.0222 µM) | 2 (≈ 1.48 µM) | 67 | 0.25 (≈ 0.185 µM) |  |  |
| CNC(=O)C[C@@H]1NC(=O)c2csc(n2)-c2ccc(-c3nc(NC(=O)N4C[C@H](CCC(=O)O)C[C@H](CCC(=O)O)C4)cs3)nc2-c2csc(n2)-c2csc(n2)[C@H]([C@@H](O)c2ccccc2)NC(=O)CNC(=O)c2nc(sc2COC)[C@H](C(C)C)NC(=O)c2nc1sc2C | 4 (≈ 2.96 µM) | 4 (≈ 2.96 µM) | 0.25 (≈ 0.185 µM) | 4 (≈ 2.96 µM) | 30 | 2 (≈ 1.48 µM) |  |  |
| CN[C@H](CC(C)C)C(=O)N[C@H]1C(=O)N[C@@H](CC(N)=O)C(=O)N[C@H]2C(=O)N[C@H]3C(=O)N[C@H](C(=O)N[C@H](C(=O)O)c4cc(O)cc(O)c4-c4cc3ccc4O)[C@H](O)c3ccc(c(Cl)c3)Oc3cc2cc(c3O[C@@H]2O[C@H](CO)[C@@H](O)[C@H](O)[C@H]2O[C@H]2C[C@](C)(N)[C@H](O)[C@H](C)O2)Oc2ccc(cc2Cl)[C@H]1O [VANCOMYCIN] |  |  |  |  |  |  | Active | 25 |
| CNC(=O)C[C@@H]1NC(=O)c2csc(n2)-c2ccc(-c3nc(N(CCCCC(=O)O)C(=O)[C@H]4CC[C@H]4C(=O)O)cs3)nc2-c2csc(n2)-c2csc(n2)[C@H]([C@@H](O)c2ccccc2)NC(=O)CNC(=O)c2nc(sc2COC)[C@H](C(C)C)NC(=O)c2nc1sc2C | 32 (≈ 24.2 µM) | 32 (≈ 24.2 µM) | 4 (≈ 3.02 µM) | > 32 | 30 | 16 (≈ 12.1 µM) |  |  |

Reference: ChEMBL document CHEMBL2062386, “Discovery of LFF571: an investigational agent for Clostridium difficile infection” (J Med Chem, 2012)
